XBP1 UPR activ: activators of adaptive XBP1 UPR arm, primary screen, cell-based, CHO-XBP1 luciferase reporter, luminescence, uHTS; 330,000 compounds, 0.33% hits; activation, % at 20 µM; IRE1-XBP1 UPR activation; percent of tunicamycin response, DMSO as zero;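 active = versus positive control, 20 µM dose yields 30% or more activation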
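incubation = overnight seeding at 37 °C, 6 h compound treatment at 37 °C | assay system = CHO-XBP1 cells stably carrying IRE1-XBP1-driven luciferase reporter | input = 1000 cells per well | detection = luciferase luminescence | dosing = single point, 20 µM final compound, 1% DMSO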
NR3A LBD binder: binders of NR3A ligand-binding domain, primary screen, biophysical, differential scanning fluorimetry, uHTS. NR3A LBD differential scanning fluorimetry, Tm shift; 0% = protein alone, 100% = glycine-bound protein. Tm shift relative to glycine control, % at 25 µM. Glutamate receptor ionotropic, NMDA 3A (GRIN3A) ligand-binding domain. 340,000 compounds, 2.5% hits;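 active = melting temperature shift of at least 10% of the positive control shift, at one fixed dose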
MPTP block: mitochondrial permeability transition pore inhibitors, primary screen, biochemical, isolated mouse mitochondria, absorbance | Ca2+ swelling absorbance, 30 min | inhibition, % at 10 µM | 360,000 compounds, 1.4% hits | AID 602449, 2012;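 active = inhibition of 50% or more, scaled per plate between neutral and stimulator controls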
CHOP inh: inhibitors of CHOP promoter induction, primary screen, cell-based, unfolded protein response, luciferase reporter; 220,000 compounds, 3.8% hits; inhibition, % at 10 µM; CHO-K1 CHOP-promoter luciferase, tunicamycin-induced, 15-18 h;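 active = compounds that reduced the stress-induced luciferase reporter signal by more than about 70% of percent inhibition, limit read from the data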
aDG glyco act: activators of alpha-DG glycosylation, primary screen, uHTS, Pro5-aDG cells, AlphaScreen; 360,000 compounds, 0.22% hits; alpha-DG glycosylation AlphaScreen (IIH6); 0% Pro5, 100% B10-LARGE cell signal; activation, % at 10 µM;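 active = activation of at least 8% versus controls, or a plate z-score of at least 8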;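 note: Pro5 are CHO cells carrying HIG-tagged alpha-DG that lacks glycosylation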
CHOP UPR activ: activators of apoptotic CHOP UPR arm, primary screen, cell-based, CHO-CHOP luciferase reporter, luminescence, uHTS | UPR activation; percent of tunicamycin response over DMSO baseline | activation, % at 10 µM | 330,000 compounds, 0.34% hits | AID 449763, 2010;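 active = at 10 µM dose, activation of 40% or more, normalized to positive control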
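Assay system: CHO cells with stable CHOP pathway luciferase reporter; Buffer or medium: F12 plus 10% serum; Times: 16-18 h cell attachment, then 6 h compound exposure, 37 °C; Signal: luciferase luminescence; Read-out basis: percent activation relative to tunicamycin control; Control set: tunicamycin high control, DMSO low control.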
Hits are given with their value; - = inactive; . = no result shown. Most compounds without a hit are left out; they make up all but 5.6% or so of the library.

SMILES	XBP1 UPR activ	NR3A LBD binder	MPTP block	CHOP inh	aDG glyco act	CHOP UPR activ
COC(=O)Cn1nc(-c2ccc(C)cc2)c2ccccc2c1=O	-	-	-	-	-	-
COc1ccc2[nH]c(=O)c(-c3noc(-c4ccccc4)n3)cc2c1	-	-	-	88	-	-
c1ccc(-c2nc3nonc3nc2-c2ccccc2)cc1	-	-	-	85	-	-
CCN(CC)S(=O)(=O)c1cccc(-c2n[nH]c(=S)n2/N=C/c2ccc(OC)cc2)c1	-	-	-	-	-	-
Cc1[nH]c2ccccc2c1C(=O)COC(=O)c1c(-c2c(F)cccc2Cl)noc1C	-	29	-	-	-	-
C(=N\Nc1nc(Nc2ccccc2)nc(N2CCOCC2)n1)/c1c[nH]c2ccccc12	-	18	.	-	.	-
CC(O)(CS(=O)(=O)Cc1ccccc1)c1ccccc1 (centres undefined)	-	-	-	.	-	-
O=C(Nc1cccc(Cl)c1)c1nc[nH]c1C(=O)NCCCNC(=O)c1[nH]cnc1C(=O)Nc1cccc(Cl)c1	-	22.6	-	.	-	-
O=C1COc2ccc(N3C(=O)c4ccccc4C3=O)cc2N1	-	.	.	-	.	-
CC(=O)c1ccc(OCc2cc(C(=O)N3CCC(Oc4ccccc4C)CC3)no2)cc1	-	-	-	.	-	-
COC(=O)c1ccc(C(=O)NC(=S)Nc2ccc3nc(SC)sc3c2)cc1	-	-	-	72	-	-
CS(=O)(=O)Nc1nnc(Cc2ccccc2)s1	-	11	-	-	-	-
N#Cc1c(C(F)(F)F)cc(-c2ccccc2)nc1SCC(=O)Nc1sc2c(c1C#N)CCC2	-	10.5	-	73.7	-	-
NS(=O)(=O)c1ccc(NC(=O)CSc2nnc(-c3ccc(O)cc3)o2)cc1	-	26	-	.	-	-
COc1ccc(N2CC(C(=O)Nc3ccccc3N3CCCC3)CC2=O)c(OC)c1 (centres undefined)	-	-	-	.	-	-
Cc1cccc(NC(=O)C2C3CCC4C(CCC32)C4(Cl)Cl)c1 (centres undefined)	-	13	-	76	-	-
CCCCCC1CC(CC(=O)Nc2ccc([N+](=O)[O-])cc2)OC1=O (centres undefined)	-	-	-	91	-	-
CCCS(=O)(=O)NC(=O)C1(C)CCN(C(=O)c2cc(C)nn2C(C)(C)C)C1 (centres undefined)	.	.	-	.	-	.
CCOC(=O)c1c(NC(=O)COC(=O)Cn2c(C)nc3ccccc32)sc2c1CCCC2	-	-	-	74	-	-
COc1ccc(C2CC(=O)Oc3c(C(C)C)ccc(C)c32)cc1 (centres undefined)	-	13	-	.	-	-
Cc1[nH]c2ccccc2c1C(=O)CSc1nc2ccccc2[nH]1	-	19	-	-	-	-
O=C(NC(=S)Nc1ccc(-c2ccccc2)cc1)c1ccccc1	.	-	-	.	-	.
NNC(=O)Nc1cccc(C(F)(F)F)c1	-	-	-	-	-	-
COc1ccccc1N(CC(=O)N1CCCCC1C)S(=O)(=O)c1ccc(Cl)cc1 (centres undefined)	.	.	-	.	-	.
CCCC(=O)Nc1ccccc1-c1nnn(CC(=O)Nc2ccc(OCC)cc2)n1	-	-	-	80.0	-	-
CCOC(=O)c1ccc2nc(NC(=O)c3ccco3)sc2c1	-	16	-	-	-	-
O=C(NCCCN1CCOCC1)c1cn(-c2ccccc2)nc1-c1ccc(Br)cc1	-	-	-	.	-	-
CC(C)(C)C1CCc2[nH]c3ccccc3c(=O)c2C1 (centres undefined)	-	-	-	-	-	-

Source: PubChem
